This is a sample that favours compounds with a hit; in the whole collection about 1.3% have one here.
FN deposition inh – inhibitors of fibronectin matrix deposition, primary screen, AH1F cells, Alexa488-fibronectin fluorescence, plate reader. inhibition, % at 12.6 µM. AH1F fibroblasts, overnight. 350,000 tested, 0.086% active;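 active = mean inhibition across replicates of 30% or more, regardless of how many single replicates reach that level; inconclusive = mean under 30% yet at least half of replicates reach 30%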
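material = AH1F fibroblast monolayer depositing Alexa488-labelled fibronectin into matrix | amount = 10000 AH1F cells/well | buffer or medium = DMEM plus 2% serum, read in PBS | incubation = 1 h cell adhesion before compound, then overnight fibronectin incubation | detection = fluorescence at 485 nm excitation, 525 nm emission | evaluation = percent inhibition as loss of matrix-bound fibronectin fluorescence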
PDI turbidity – inhibitors of human PDI, primary screen, biochemical, turbidity, single point, plate reader | 350,000 tested, 0.052% active | PDI insulin aggregation turbidity, A650, 90 min | inhibition, % at 10 µM;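 active = mean inhibition across replicates of 30% or more, whatever share of single replicates reach that level; inconclusive = mean inhibition below 30% while every single replicate reaches 30%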
MLL AF4-AF9 inh – inhibitors of AF4 peptide binding to AF9, primary screen, biochemical, AlphaScreen, biotin-AF4 peptide, FLAG-AF9, single point. AID 651704, 2012. 350,000 tested, 0.47% active. Protein AF-9 (Homo sapiens), P42568. inhibition, % at 10 µM;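 active = every replicate reaching a set inhibition limit, whatever the replicate mean, cut at about 25% in these data; inconclusive = mean inhibition reaches that limit but some replicates miss it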
ERp5 block – inhibitors of ERp5-driven insulin aggregation, primary screen, biochemical, turbidity, absorbance 650 nm, single point | 90 min | inhibition, % at 9.99 µM | 350,000 tested, 0.05% active;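 active = mean replicate inhibition above about 25%, with every replicate also reaching it, limit read from the data, passing the limit was not always enough; inconclusive = only one of those two criteria met; inactive = neither criterion met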
Target sequence (Q15084 whole entry, looked up): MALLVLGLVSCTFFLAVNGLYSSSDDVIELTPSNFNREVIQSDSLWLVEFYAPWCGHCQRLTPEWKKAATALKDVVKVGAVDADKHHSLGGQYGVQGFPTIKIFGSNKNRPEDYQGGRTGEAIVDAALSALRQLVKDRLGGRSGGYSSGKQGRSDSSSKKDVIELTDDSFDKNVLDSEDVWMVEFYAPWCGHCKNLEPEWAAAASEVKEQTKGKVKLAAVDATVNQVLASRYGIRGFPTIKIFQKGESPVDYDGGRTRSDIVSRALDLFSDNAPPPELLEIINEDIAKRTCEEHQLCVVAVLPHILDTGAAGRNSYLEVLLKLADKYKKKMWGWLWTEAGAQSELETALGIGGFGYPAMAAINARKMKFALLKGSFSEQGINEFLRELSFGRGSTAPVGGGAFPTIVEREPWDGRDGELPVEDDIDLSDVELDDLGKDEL
SIRT5 block – SIRT5 desuccinylase inhibitors, primary screen, biochemical, fluorescence imaging, single point, set 5; NAD-dependent protein deacylase sirtuin-5, mitochondrial (Homo sapiens), Q9NXA8; Purified SirT5, succinyl-peptide AMC, trypsin-coupled fluorescence; inhibition, % at 15 µM; 330,000 tested, 1.1% active; in the data active = inhibition above about 15%; inconclusive = no clear call, values can overlap the other calls
AlphaScreen intf – AlphaScreen signal interference counter-screen, dose response, artefact control, biochemical, cherry-picked samples, luminescence | AC50, µM (highest dose often 12 µM) | shares compounds with MLL AF4-AF9 inh | AID 720494, 2013 | 530 tested, 45% active; cut-off not given, nearly all actives have AC50 up to about 14 µM
A number is an active result; i = inactive; ? = inconclusive; nt = no result given; ! = repeats disagree.

SMILES | FN deposition inh | PDI turbidity | MLL AF4-AF9 inh | ERp5 block | SIRT5 block | AlphaScreen intf
S=C(c1ccc(-c2cccc(Cl)c2)o1)N1CCOCC1 | nt | i | 29 | i | i | i
Cc1cc(=O)[nH]c2c1c(C)nn2-c1ccccc1 | i | i | nt | nt | nt | nt
Cc1cc(Nc2ccc(C(=O)O)cc2)nc(N)n1 | i | i | i | i | i | nt
CC(C)=CCc1cc(-c2oc3cc(O)cc(O)c3c(=O)c2O)ccc1O | nt | nt | 35 | i | i | i
Cc1ccccc1N=Cc1ccc[nH]1 | i | i | i | i | i | nt
CCc1cccc(NC(=O)CCCCCC2NC(=O)NC2C)c1 (stereo unspecified) | i | i | 95 | i | i | 0.29µM
Nc1ccc(O)c2c1C(=O)c1ccccc1C2=O | nt | nt | 38 | i | i | i
COc1ccc2ccccc2c1-c1sc(Nc2ccccc2)n[n+]1-c1ccc(F)cc1 | i | i | 43 | i | nt | i
CCn1c(C)c(C(C)=O)c(N2CCN(c3ccc(OC)cc3)CC2)nc1=S | nt | i | 32 | i | i | i
OCCN1CCN(CCCN2c3ccccc3Sc3ccc(Cl)cc32)CC1 | i | i | 40 | i | i | i
COc1ccc(OC)c(S(=O)(=O)Nc2cccc3ccccc23)c1 | i | i | i | i | i | nt
CO[C@H]1CN(C)C(=O)c2cc(NC(=O)C3CCCC3)ccc2OC[C@H](C)N(C(C)=O)C[C@H]1C | i | nt | nt | nt | nt | nt
CCOC(=O)C1CCN(C2=C(NS(=O)(=O)c3ccc(Cl)cc3)C(=O)c3ccccc3C2=O)CC1 | i | i | 30 | i | i | i
O=C(NCc1ccncc1)C1CCN(S(=O)(=O)c2cccc(C(F)(F)F)c2)CC1 | i | i | i | i | i | nt
COc1ccc(-c2cc(NC=O)c3ncc(-c4cccc(C(=O)NCCN(C)C)c4)n3c2)cc1 | nt | i | 26 | i | i | i
COc1cc(NCCCCCCCN)c2ncccc2c1 | nt | i | nt | nt | nt | nt
COc1ccc(C)cc1Nc1n[n+](-c2ccccc2)c(-c2c(Cl)cccc2Cl)s1 | i | nt | 45 | i | nt | i
Fc1ccc(-[n+]2nc(Nc3ccccc3)sc2-c2c(Cl)cccc2Cl)cc1 | i | i | 34 | i | nt | i
COc1ccc2cc(C(=O)NCc3ccccc3)c(=O)oc2c1 | i | i | i | i | i | nt
COc1cc(/C=C/C(=O)NC(C)C)ccc1OCc1ccccc1 | i | i | nt | nt | nt | nt
C[C@@H]1CN([C@H](C)CO)S(=O)(=O)c2ccc(-c3ccc(C#N)cc3)cc2O[C@@H]1CN(C)C(=O)Nc1cc(F)ccc1F | i | nt | i | i | i | nt
COc1ccc(N2CCC(CNC(=S)Nc3ccc(C)cc3C)C2)cc1 (stereo unspecified) | i | i | ? | i | i | i
O=C(O)C(c1ccccc1)N1C(=O)/C(=C\c2ccc(O)c(O)c2)SC1=S (stereo unspecified) | i | i | i | i | i | nt
CCN(CC)c1ccc(C(=C2C=CC(=[N+](CC)CC)C=C2)c2ccc(S(=O)(=O)O)cc2S(=O)(=O)[O-])cc1 | i | i | 60 | i | i | 7.9µM
O=C(NCc1ccccc1)[C@@H]1CCCN1C(=O)[C@@H](NS(=O)(=O)c1ccc(F)cc1F)c1ccccc1 | i | nt | nt | i | i | nt
SMILES | FN deposition inh | PDI turbidity | MLL AF4-AF9 inh | ERp5 block | SIRT5 block | AlphaScreen intf
CO[C@H]1CC[C@H]2CCN(C)C(=O)[C@H](C)N(C)C(=O)c3cc(C#N)ccc3OC[C@@H]1O2 | i | nt | i | i | i | nt
Cc1cccc(C)c1N=Nc1c(C)cc(O)cc1C | i | i | 35 | i | i | 10µM
O=C(N/N=C/c1sc(N2CCCCC2)nc1-c1cccs1)C1CC1 | i | i | i | i | i | i
CC(=O)COC(=O)CNC(=O)c1ccc(Br)cc1 | i | i | nt | nt | nt | nt
CO[C@H]1CN(C)C(=O)c2cc(NS(=O)(=O)c3cccc(F)c3)ccc2OC[C@H](C)N(Cc2cc(F)ccc2F)C[C@H]1C | nt | nt | i | i | i | nt
CCOC(=O)C1=C[C@@H](C)N(S(=O)(=O)c2ccc(C)cc2)[C@H]1c1ccccc1 | i | nt | i | i | i | nt
COc1ccc(NC(=O)c2ccc(-c3ccc(-c4noc(C)n4)cc3C)cc2)cc1N1CCN(C)CC1 | i | i | 38 | i | i | 12µM
CCOC(=O)/C(C#N)=C/c1ccc(OC)c(OC)c1 | i | i | nt | nt | nt | nt
CNC[C@@H]1Oc2c(NC(=O)c3ccc(-c4nccs4)cc3)cccc2C(=O)N([C@H](C)CO)C[C@@H]1C | i | nt | i | i | i | nt
CN(C)CCCN1c2ccccc2Sc2ccc(Cl)cc21 | i | i | 39! | i | i | i
CC1NC(=O)NC1CCCCCC(=O)Nc1ccc(F)c(Cl)c1 (stereo unspecified) | i | i | 93 | i | i | 0.6µM
Cc1cccnc1NC(=S)NC(=O)c1cncc(Br)c1 | nt | i | i | i | i | nt
O=C(NCCCN1CCCC1=O)C1CCN(S(=O)(=O)c2cccc(C(F)(F)F)c2)CC1 | i | i | 27 | i | i | i
C[C@@H]1CCCCO[C@@H](CN(C)C(=O)C2CCCCC2)[C@@H](C)CN([C@@H](C)CO)C(=O)c2cc(NC(=O)c3ccncc3)ccc2O1 | nt | nt | i | i | i | nt
NC1=NC[C@H](Cc2ccc(O)cc2)N1CCc1cccc2ccccc12 | i | i | 32 | i | nt | i
Cc1noc(C)c1S(=O)(=O)Nc1ccc2c(c1)C(=O)N([C@H](C)CO)C[C@H](C)[C@H](CN(C)Cc1ccc(Cl)c(Cl)c1)OCCCC[C@@H](C)O2 | nt | nt | i | i | i | nt
CC1CCN(C2=C(NS(=O)(=O)c3ccc(Cl)cc3)C(=O)c3ccccc3C2=O)CC1 | i | i | i | i | i | nt
CCc1ccc(-c2nc(CSCC(=O)N3CCN(c4ncccn4)CC3)c(C)o2)cc1 | i | i | i | i | i | i
COc1ccc(S(=O)(=O)N(Cc2cccnc2)Cc2cc3ccccc3[nH]c2=O)cc1 | i | i | i | i | i | nt
CCCCCN=C(N)N/N=C/c1c[nH]c2ccc(OC)cc12 | i | i | 35 | i | i | i
O=C(Nc1ccc(N2CCCC2)c(Cl)c1)c1ccc([N+](=O)[O-])o1 | i | i | 49 | i | i | 13µM
COc1ccc(CNC(=O)C2CCCN(S(=O)(=O)N3CC(C)CC(C)C3)C2)c(OC)c1 (stereo unspecified) | i | i | i | i | i | nt
Cn1ccc2c(-c3cccnc3)cc3c(c21)C1CCC3O1 (stereo unspecified) | i | nt | i | i | i | nt
O=[N+]([O-])c1ccc(/C=N/Nc2ccnc3cc(Cl)ccc23)o1 | i | i | 28 | i | i | i
O=[N+]([O-])c1ccccc1/C=C/C=N/N1CCCCC1 | i | i | 26 | i | i | 13µM
COc1ccc(CN2CCC[C@]3(N[C@H](c4ccc(OC)cc4)[C@@H]4C(=O)N(C)C(=O)[C@@H]43)C2=O)cc1 | i | i | i | i | i | nt
CC1CCN(C2=C(NS(=O)(=O)c3ccc(Br)cc3)C(=O)c3ccccc3C2=O)CC1 | i | i | 50 | i | i | i
O=C(Cc1cccc(NC(=O)C2CCCN(C(=O)C3CC3)C2)c1)Nc1cccc(C(=O)N2CCCCC2)c1 (stereo unspecified) | i | i | i | i | i | nt
CCOC(=O)C1CCCN(C2=C(NS(=O)(=O)c3ccc(Br)cc3)C(=O)c3ccccc3C2=O)C1 (stereo unspecified) | i | i | 52 | i | i | i
CN1CCN(C(c2ccc(Br)cc2)c2cc(Cl)c3cccnc3c2O)CC1 (stereo unspecified) | i | i | 84 | i | i | 2.8µM

Bioassay records deposited in PubChem by Broad Institute.
